Results on 23 compounds are retold here after ChEMBL document CHEMBL4219120, “Synthesis and SAR study of new hydroxy and chloro-substituted 2,4-diphenyl 5H-chromeno[4,3-b]pyridines as selective topoisomerase IIα-targeting anticancer agents” (Bioorg Med Chem, 2018).

Where a name gives a salt, the structure may show the parent alone. Active and inactive are the calls of the source. No cut-off for these calls is given here.

Assay [1] concerns the target DNA topoisomerase 2-alpha (Homo sapiens) (UniProt P11388). As to the kind of experiment: Inhibition of recombinant human topoisomerase 2alpha assessed as decrease in relaxation of supercoiled pBR322 DNA at 20 uM after 30 mins by agarose gel electrophoresis relative to etoposide.
The target is the same in assay [2]. As to the kind of experiment: Inhibition of recombinant human topoisomerase 2alpha assessed as decrease in relaxation of supercoiled pBR322 DNA at 100 uM after 30 mins by agarose gel electrophoresis relative to etoposide.
Assay [3] has as its target T1, DNA topoisomerase 1 (Homo sapiens) (UniProt P11387).
T1 sequence (whole entry): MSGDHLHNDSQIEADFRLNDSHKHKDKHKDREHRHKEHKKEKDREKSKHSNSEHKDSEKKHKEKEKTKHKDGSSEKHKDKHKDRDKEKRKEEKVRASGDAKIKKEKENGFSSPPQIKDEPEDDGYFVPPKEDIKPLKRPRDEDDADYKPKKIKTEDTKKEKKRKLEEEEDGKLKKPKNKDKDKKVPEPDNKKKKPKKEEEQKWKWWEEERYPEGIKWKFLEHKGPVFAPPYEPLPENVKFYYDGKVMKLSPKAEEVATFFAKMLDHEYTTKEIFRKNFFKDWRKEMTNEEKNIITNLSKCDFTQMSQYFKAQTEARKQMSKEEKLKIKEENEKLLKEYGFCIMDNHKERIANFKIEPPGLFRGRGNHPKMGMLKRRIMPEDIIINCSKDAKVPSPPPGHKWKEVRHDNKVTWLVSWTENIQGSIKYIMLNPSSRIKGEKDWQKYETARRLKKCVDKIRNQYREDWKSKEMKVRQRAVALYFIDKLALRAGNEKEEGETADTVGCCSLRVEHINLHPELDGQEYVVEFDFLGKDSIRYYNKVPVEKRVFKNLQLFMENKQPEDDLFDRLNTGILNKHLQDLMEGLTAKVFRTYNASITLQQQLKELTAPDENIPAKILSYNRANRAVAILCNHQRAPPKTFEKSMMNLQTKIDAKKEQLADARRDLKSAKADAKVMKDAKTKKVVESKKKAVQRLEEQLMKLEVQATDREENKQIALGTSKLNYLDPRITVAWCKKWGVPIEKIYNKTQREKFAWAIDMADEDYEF
As to the kind of experiment: Inhibition of recombinant human topoisomerase 1 assessed as decrease in relaxation of supercoiled pBR322 DNA at 20 uM after 30 mins by agarose gel electrophoresis relative to camptothecin.

Assay [4] addresses T1, DNA topoisomerase 1 (Homo sapiens). As to the kind of experiment: Inhibition of recombinant human topoisomerase 1 assessed as decrease in relaxation of supercoiled pBR322 DNA at 100 uM after 30 mins by agarose gel electrophoresis relative to camptothecin.
The test system of the next assay is HeLa. As to the kind of experiment: Antiproliferative activity against human HeLa cells after 72 hrs by CCK-8 assay. It counts as functional, cell-based. In a few lines: (§1)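 Cells seeded at 2-4 x 10^4 per well and grown overnight in medium with 10% FBS (37 °C, 5% CO2). After 4 h FBS starvation, medium was replaced with medium containing graded compound concentrations for 72 h. CCK-8 was added for 4 h more, then absorbance read at 450 nm. IC50 came from a four-parameter logistic fit. Mean ± S.D. of three experiments, each in triplicate.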
(Tetrazolium assays rely on reduction of a dye to a coloured formazan, in cell work by metabolically active cells.)

The next assay relates to HCT-15. As to the kind of experiment: Antiproliferative activity against human HCT15 cells after 72 hrs by CCK-8 assay. It counts as functional, cell-based. To be noted: HCT-15, 72 h. In a few lines:
as §1

Assay [5] addresses T1, DNA topoisomerase 1 (Homo sapiens). As to the kind of experiment: Inhibition of recombinant human topoisomerase 1 assessed as decrease in relaxation of supercoiled pBR322 DNA at 100 uM after 30 mins by agarose gel electrophoresis relative to control. In a few lines: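 Supercoiled pBR322 (100 ng) with 1 unit recombinant human topo I in 10 mM Tris-HCl pH 7.9, 150 mM NaCl, 0.1% BSA, 0.1 mM spermidine, 5% glycerol, 30 min at 37 °C. Stopped with SDS/dye stop solution. Run on 0.8% agarose in TAE, 50 V, 1 h; EtBr-stained; bands quantitated under UV. Compounds came from 20 mM DMSO stocks. 20 µM was tested only when inhibition at 100 µM exceeded 30%. Camptothecin was the positive control.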

In assay [6] the target is DNA topoisomerase 2-alpha (Homo sapiens) (UniProt P11388). The assay is described as follows: Inhibition of recombinant human topoisomerase 2alpha assessed as decrease in relaxation of supercoiled pBR322 DNA at 100 uM after 30 mins by agarose gel electrophoresis relative to control. In outline: (§2)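 Recombinant human topo IIα (1 unit) with 100 ng supercoiled pBR322 in 10 mM Tris-HCl pH 7.9, 50 mM NaCl, 50 mM KCl, 5 mM MgCl2, 1 mM EDTA, 1 mM ATP, 15 µg/mL BSA, 30 min at 37 °C. Quenched with 7 mM EDTA. 0.8% agarose/TAE gel, 50 V, 1 h; EtBr stain; UV densitometry. Compounds came from 20 mM DMSO stocks. 20 µM was tested only when inhibition at 100 µM exceeded 30%. Etoposide was the positive control.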
Chain of DNA topoisomerase 2-alpha (Homo sapiens) (P11388 whole entry): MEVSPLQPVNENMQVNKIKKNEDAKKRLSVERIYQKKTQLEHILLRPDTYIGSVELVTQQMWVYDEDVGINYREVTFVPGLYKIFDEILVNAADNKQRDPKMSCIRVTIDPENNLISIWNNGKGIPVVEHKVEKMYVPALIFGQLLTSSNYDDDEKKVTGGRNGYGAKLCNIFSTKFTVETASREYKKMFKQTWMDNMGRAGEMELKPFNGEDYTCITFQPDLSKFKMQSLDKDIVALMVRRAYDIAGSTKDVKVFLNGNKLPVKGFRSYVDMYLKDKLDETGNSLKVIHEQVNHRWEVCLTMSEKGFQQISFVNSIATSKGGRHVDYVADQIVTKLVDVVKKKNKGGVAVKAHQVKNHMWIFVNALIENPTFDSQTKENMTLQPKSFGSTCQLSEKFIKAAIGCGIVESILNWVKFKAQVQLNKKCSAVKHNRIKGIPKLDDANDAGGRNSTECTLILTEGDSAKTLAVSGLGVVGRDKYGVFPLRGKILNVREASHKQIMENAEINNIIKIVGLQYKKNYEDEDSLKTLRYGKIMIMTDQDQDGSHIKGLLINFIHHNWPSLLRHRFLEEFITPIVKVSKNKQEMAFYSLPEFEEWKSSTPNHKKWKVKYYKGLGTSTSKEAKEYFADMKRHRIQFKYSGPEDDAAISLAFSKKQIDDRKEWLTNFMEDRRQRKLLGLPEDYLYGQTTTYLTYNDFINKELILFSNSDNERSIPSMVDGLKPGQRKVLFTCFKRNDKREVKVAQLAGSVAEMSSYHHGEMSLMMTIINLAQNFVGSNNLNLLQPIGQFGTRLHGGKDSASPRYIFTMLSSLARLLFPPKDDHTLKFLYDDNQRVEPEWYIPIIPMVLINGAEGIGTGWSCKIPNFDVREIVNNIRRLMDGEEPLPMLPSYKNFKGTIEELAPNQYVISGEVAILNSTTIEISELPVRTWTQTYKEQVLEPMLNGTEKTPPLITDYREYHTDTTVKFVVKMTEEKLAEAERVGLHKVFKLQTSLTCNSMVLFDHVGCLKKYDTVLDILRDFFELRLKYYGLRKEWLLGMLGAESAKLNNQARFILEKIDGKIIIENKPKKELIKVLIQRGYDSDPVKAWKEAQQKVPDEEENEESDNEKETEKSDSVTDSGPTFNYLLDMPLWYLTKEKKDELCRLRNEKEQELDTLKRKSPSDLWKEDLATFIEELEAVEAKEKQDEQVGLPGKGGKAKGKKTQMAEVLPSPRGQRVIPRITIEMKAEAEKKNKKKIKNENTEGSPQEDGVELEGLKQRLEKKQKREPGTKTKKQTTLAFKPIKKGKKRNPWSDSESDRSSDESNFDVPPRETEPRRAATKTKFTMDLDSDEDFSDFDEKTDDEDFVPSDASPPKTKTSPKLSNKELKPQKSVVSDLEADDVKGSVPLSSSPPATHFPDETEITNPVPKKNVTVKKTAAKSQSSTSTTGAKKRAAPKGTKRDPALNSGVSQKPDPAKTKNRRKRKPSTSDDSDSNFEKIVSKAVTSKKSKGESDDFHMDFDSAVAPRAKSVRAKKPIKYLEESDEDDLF

The next assay relates to T47D. The assay is described as follows: Antiproliferative activity against human T47D cells after 72 hrs by CCK-8 assay. It is filed as functional, cell-based. In a few lines:
as §1

In assay [7] the target is DNA topoisomerase 2-alpha (Homo sapiens) (UniProt P11388). As to the kind of experiment: Inhibition of recombinant human topoisomerase 2alpha assessed as decrease in relaxation of supercoiled pBR322 DNA at 20 uM after 30 mins by agarose gel electrophoresis relative to control. In a few lines: as §2

As to `Oc1cccc(-c2cc(-c3cccc(Cl)c3)nc3c2oc2ccccc23)c1`, the fold change (FC) in assay [1] came out at 0.65; in assay [2], 0.98; in [3] it was 2.02; in assay [4], 1.12.
Consider `Oc1ccccc1-c1cc(-c2ccccc2Cl)c2c(n1)-c1ccccc1OC2`, for which the values for the IC50 in the assay on HeLa, in the assay on HCT-15 and in the assay on T47D were greater than 50000 nM, greater than 50000 nM and 1660 nM, respectively. Moreover, the inhibition entry in assay [5] is “inactive”. Moreover, the values for the inhibition in assay [6] and in assay [7] were 78.1% and 45.5%, respectively.
As for `Oc1ccc(-c2cc(-c3ccccc3Cl)nc3c2oc2ccccc23)cc1`, the fold change (FC) in assay [1] turned out to be 0.56; in assay [2], 1.07; in assay [3], 1.99; in assay [4], 1.39.
`Oc1cccc(-c2cc(-c3ccc(Cl)cc3)nc3c2COc2ccccc2-3)c1`: the IC50 in the assay on HeLa worked out at 760 nM; with HCT-15, 2300 nM; with T47D it was 1180 nM. Also, the inhibition worked out at 28.8% in assay [5], 71.3% in assay [6] and 63.8% in assay [7]. Besides, the fold change (FC) in assay [1] is 1.8; in assay [2], 1.07; in [4], 0.36.
For the compound `Oc1ccccc1-c1cc(-c2ccccc2Cl)nc2c1oc1ccccc12`, the fold change (FC) in assay [1] is 0.62; in assay [2], 0.98; in [4], 0.18.
In the case of `Oc1ccccc1-c1cc(-c2ccccc2Cl)nc2c1COc1ccccc1-2`, the IC50 in the assay on HeLa, in the assay on HCT-15 and in the assay with T47D was greater than 50000 nM in each case. Also, the results for the inhibition in assay [5], in [6] and in [7] were 4.7%, 79.1% and 47.3%, respectively. Moreover, the fold change (FC) in assay [1] is 1.33; in assay [2] it was 1.19; in assay [4] it was 0.06.
Consider `Oc1ccccc1-c1cc(-c2ccc(Cl)cc2)nc2c1COc1ccccc1-2`, for which the IC50 is greater than 50000 nM in the assay with HeLa, 1660 nM in the assay on HCT-15 and greater than 50000 nM with T47D. For the same compound, the inhibition was determined as 7.6% in assay [5], 88.9% in [6] and 56.6% in assay [7]. The fold change (FC) in [1] is 1.59; in [2], 1.34; in assay [4], 0.1.
In the case of `Oc1ccccc1-c1cc(-c2cccc(Cl)c2)c2c(n1)-c1ccccc1OC2`, the 50% inhibitory concentration (IC50) with HeLa, in the assay on HCT-15 and in the assay with T47D was greater than 50000 nM each time. The inhibition in [5] is 21.1%; in assay [6] it was 18.9%.
Consider `Oc1ccccc1-c1cc(-c2cccc(Cl)c2)nc2c1oc1ccccc12`, for which the fold change (FC) in assay [1] was found to be 0.91; in assay [2], 0.97; in assay [3], 0.38; in [4], 1.01.
`Oc1cccc(-c2cc(-c3ccc(Cl)cc3)c3c(n2)-c2ccccc2OC3)c1`: the values for the IC50 in the assay with HeLa, with HCT-15 and in the assay on T47D were 1940 nM, 4570 nM and 750 nM, respectively. In addition, the inhibition in assay [5] is 20.2%; in [6] it was 66.7%; in assay [7] it was 4.7%.
For `Oc1ccccc1-c1cc(-c2cccc(Cl)c2)nc2c1COc1ccccc1-2`, the IC50 with HeLa worked out at 680 nM; with HCT-15 it was 2230 nM; with T47D it was 1230 nM. The inhibition was determined as 4.4% in assay [5], 75.1% in assay [6] and 51.9% in assay [7]. Besides, the fold change (FC) was found to be 1.46 in assay [1], 1.13 in [2] and 0.06 in [4].
As for `Oc1ccccc1-c1cc(-c2ccc(Cl)cc2)c2c(n1)-c1ccccc1OC2`, the IC50 in the assay on HeLa, with HCT-15 and with T47D was greater than 50000 nM in each case. Besides, the inhibition in [5] was 20.1%; in assay [6] it was 34.7%. Besides, the inhibition result in assay [7] was “inactive”.
Turning to `COc1cc([C@@H]2c3cc4c(cc3[C@@H](O[C@@H]3O[C@@H]5CO[C@@H](C)O[C@H]5[C@H](O)[C@H]3O)[C@H]3COC(=O)[C@H]23)OCO4)cc(OC)c1O` [ETOPOSIDE], the results for the IC50 with HCT-15 and in the assay on T47D were 2450 nM and 320 nM, respectively.
Consider `Oc1cccc(-c2cc(-c3ccc(Cl)cc3)nc3c2oc2ccccc23)c1`, for which the fold change (FC) in assay [1] was determined as 0.27; in assay [2], 1.01; in assay [3] it was 2.09; in [4], 1.32.
For `Oc1ccc(-c2cc(-c3ccc(Cl)cc3)nc3c2oc2ccccc23)cc1` the same measures were 1.75, 1.15, 1.4 and 1.62.
On the same counts, the results for `Oc1ccccc1-c1cc(-c2ccc(Cl)cc2)nc2c1oc1ccccc12` are 0.63, 0.99, 0.93 and 1.39.
`Oc1ccc(-c2cc(-c3cccc(Cl)c3)nc3c2COc2ccccc2-3)cc1`: the IC50 in the assay with HeLa came to 890 nM; with HCT-15 it was 1770 nM; in the assay with T47D, 880 nM. In assay [5], the inhibition result was “inactive”. Further, the figures for the inhibition in assay [6] and in assay [7] were 95.9% and 57.3%, respectively. Further, the fold change (FC) in assay [1] stood at 1.61; in assay [2] it was 1.44. Further, the “fold change (FC)” value in [4] is “inactive”.
For `Oc1cccc(-c2cc(-c3ccccc3Cl)nc3c2oc2ccccc23)c1`, the fold change (FC) in assay [1] came to 0.42; in [2], 0.95; in [3], 0.98; in [4], 1.22.
For the compound `Oc1ccc(-c2cc(-c3ccc(Cl)cc3)nc3c2COc2ccccc2-3)cc1`, the figures for the IC50 in the assay with HeLa, in the assay on HCT-15 and in the assay with T47D were 860 nM, 1830 nM and 1720 nM, respectively. Moreover, in assay [5], the inhibition entry is “inactive”. The inhibition worked out at 87.8% in assay [6] and 41.9% in assay [7]. Besides, the fold change (FC) was 1.18 in [1] and 1.32 in assay [2]. In assay [4], the “fold change (FC)” value was “inactive”.
As to `Oc1cccc(-c2cc(-c3cccc(Cl)c3)c3c(n2)-c2ccccc2OC3)c1`, the values for the IC50 in the assay on HeLa, in the assay on HCT-15 and in the assay with T47D were 820 nM, 1230 nM and 860 nM, respectively. For the same compound, the inhibition was found to be 12% in [5] and 63.6% in [6]. For the same compound, the inhibition result in assay [7] was “inactive”.
Take `CC[C@@]1(O)C(=O)OCc2c1cc1n(c2=O)Cc2cc3ccccc3nc2-1` [CAMPTOTHECIN]: the IC50 with HeLa was 130 nM; with HCT-15 it was 20 nM; in the assay on T47D, 490 nM.
For `Oc1cccc(-c2cc(-c3ccccc3Cl)c3c(n2)-c2ccccc2OC3)c1`, the IC50 was 740 nM in the assay with HeLa, 1520 nM in the assay with HCT-15 and 860 nM with T47D. The inhibition result in assay [5] is “inactive”. Moreover, the inhibition in assay [6] turned out to be 91.7%; in assay [7], 57%.
Turning to `COc1cccc2c1C(=O)c1c(O)c3c(c(O)c1C2=O)C[C@@](O)(C(=O)CO)C[C@@H]3O[C@H]1C[C@H](N)[C@H](O)[C@H](C)O1` [DOXORUBICIN HYDROCHLORIDE], the IC50 with HeLa came to 1700 nM; with HCT-15 it was 730 nM.

For orientation: IC50 means the midpoint of a concentration-inhibition curve. Lower therefore signals greater potency in that assay. As usually defined, the inhibition is how much of the control response was suppressed.
